The values that follow come from ChEMBL document CHEMBL2385039 (Bioorg Med Chem, 2013).

The IC50 is the concentration that inhibits the measured activity by half. Read a high IC50 as weaker potency in that assay.

Experiment [1] deals with Betaine/GABA transporter BGT1 (mGAT2, slc6a12, Mus musculus). Description: Inhibition of mouse GAT2 expressed in HEK cells assessed as remaining [3H]-GABA uptake at 100 uM after 25 mins by liquid scintillation counting analysis relative to control. The conditions noted are these: HEK293.
Experiment [2] deals with GABA transporter 3 (mGAT3, slc6a13, Mus musculus). In words: Inhibition of mouse GAT3 expressed in HEK cells assessed as remaining [3H]-GABA uptake at 100 uM after 25 mins by liquid scintillation counting analysis relative to control. The conditions noted are these: HEK293.
For experiment [3], the target named is Sodium- and chloride-dependent GABA transporter 1 (Mus musculus, UniProt P31648). The experiment is classed as cell-based, HEK293.
For the next experiment, the system named is HEK293. Description: Inhibition of mouse GAT4 expressed in HEK cells assessed as remaining [3H]-GABA uptake at 100 uM after 25 mins by liquid scintillation counting analysis relative to control. The class given is cell-based. The method in brief: (§1)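 The assay used the standardized [³H]GABA uptake format in HEK lines, each stably expressing one murine GAT subtype (mGAT1, mGAT2, mGAT3 or mGAT4). The value is the remaining [³H]GABA uptake with 100 μM test compound present.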

Another experiment is described as follows: cells. The class given is cell-based. The conditions noted are these: HEK293.
Experiment [4] addresses Sodium- and chloride-dependent GABA transporter 1 (Mus musculus) (UniProt P31648). Description: Inhibition of mouse GAT1 expressed in HEK cells assessed as remaining [3H]-GABA uptake at 100 uM after 25 mins by liquid scintillation counting analysis relative to control. The experiment is classed as cell-based. The conditions noted are these: HEK293. Summed up:
as §1

With `O=C(c1ccccc1)c1ccccc1/C=C\OCCN1CCCC(C(=O)O)C1` (configuration not stated), the Activity came out at 72.3% in experiment [1], 59.8% in experiment [2] and 72.4% in the experiment on HEK293. Moreover, the IC50 in experiment [3] was 7.08 µM.

As to `O=C(c1ccccc1F)c1ccc(F)cc1/C=C\OCCN1CCCC(C(=O)O)C1` (configuration not stated), the results for the Activity (in experiment [1]; in experiment [2]; in the experiment on HEK293) were 74.5%, 83.2% and 86.3%, respectively. The same compound showed an IC50 in experiment [3] of 3.02 µM.

Take `O=C(O)C1CCCN(CCO/C=C/c2ccc(F)cc2Cc2ccc(F)cc2)C1` (configuration not stated): the Activity was determined as 71.6% in experiment [1], 49.3% in experiment [2] and 63.7% with HEK293. Also, half-maximal inhibition in experiment [3] (IC50) required 4.57 µM.

Regarding `O=C(O)[C@@H]1CCCN(CCC=C(c2ccccc2)c2ccccc2)C1`, the values for the 50% inhibitory concentration (IC50) (in the experiment “cells”; in experiment [3]) were 275 µM and 0.692 µM, respectively.

For `O=C(O)C1CCCN(CCO/C=C/c2cc(F)ccc2Cc2cccc(F)c2)C1` (configuration not stated), the Activity in experiment [1] was determined as 70.5%; in experiment [2], 59.3%; with HEK293, 51.8%. Moreover, the half-maximal inhibitory concentration (IC50) in experiment [3] is 6.76 µM.

With `O=C(O)C1CCCN(CCO/C=C\c2ccc(F)cc2Cc2ccc(F)cc2)C1` (configuration not stated), the Activity in experiment [1] was determined as 64.8%. The figures for the IC50 (in “cells”; in experiment [3]) were 25.7 µM and 1.17 µM, respectively.

Turning to `O=C(O)C1CCCN(CCO/C=C/c2cc(F)ccc2Cc2ccccc2F)C1` (configuration not stated), the Activity in experiment [1] is 47.8%; in experiment [2] it was 83.7%; with HEK293, 53.8%. Also, the IC50 in experiment [3] was 10.2 µM.

Turning to `O=C(c1ccccc1F)c1ccc(F)cc1/C=C/OCCN1CCCC(C(=O)O)C1` (configuration not stated), the Activity in experiment [1] was 68.6%; in experiment [2], 57.6%; in the experiment with HEK293 it was 52.1%. Besides, the midpoint of inhibition in experiment [3], the IC50, lay at 8.13 µM.

In the case of `O=C(O)C1CCCN(CCO/C=C/c2ccccc2Cc2ccccc2)C1` (configuration not stated), the Activity in experiment [1] worked out at 60.2%. The IC50 in “cells” was 31.6 µM; in experiment [3] it was 4.17 µM.

As for `O=C(c1cccc(F)c1)c1cc(F)ccc1/C=C/OCCN1CCCC(C(=O)O)C1` (configuration not stated), the Activity was 67.5% in experiment [4], 62.9% in experiment [1], 51.5% in experiment [2] and 67.6% with HEK293.

`O=C(O)C1CCCN(CCO/C=C/c2cc(F)ccc2Cc2ccc(F)cc2)C1` (configuration not stated): the Activity in experiment [1] was found to be 58.1%; in experiment [2], 62%. For the same compound, the values for the IC50 (in the experiment “cells”; in experiment [3]) were 93.3 µM and 8.91 µM, respectively.

Consider `O=C(c1cccc(F)c1)c1ccc(F)cc1/C=C/OCCN1CCCC(C(=O)O)C1` (configuration not stated), for which the IC50 in “cells” was 200 µM; in experiment [3], 29.5 µM.

Regarding `O=C(O)C1CCCN(CCO/C=C\c2ccccc2Cc2ccccc2)C1` (configuration not stated), the Activity came to 68.6% in experiment [1], 56% in experiment [2] and 66% in the experiment with HEK293. Further, the half-inhibitory concentration (IC50) in experiment [3] was 0.398 µM.

Take `O=C(c1ccc(F)cc1)c1cc(F)ccc1/C=C/OCCN1CCCC(C(=O)O)C1` (configuration not stated): the Activity in experiment [1] amounted to 71.4%; in experiment [2] it was 68.8%; in the experiment with HEK293, 72.7%. The compound also showed an IC50 in experiment [3] of 1.86 µM.

In the case of `O=C(O)C1CCCN(CCO/C=C/c2ccc(F)cc2Cc2ccccc2F)C1` (configuration not stated), the Activity came out at 57.5% in experiment [1] and 80.1% in experiment [2]. Besides, the IC50 is 58.9 µM in the experiment “cells” and 2.69 µM in experiment [3].

`O=C(O)[C@@H]1CCCN(CCOCCc2ccccc2Cc2ccccc2)C1`: the IC50 in experiment [3] is 0.1 µM.

`O=C(c1ccccc1F)c1cc(F)ccc1/C=C\OCCN1CCCC(C(=O)O)C1` (configuration not stated): the figures for the Activity (in experiment [2]; in the experiment on HEK293) were 43.5% and 45.1%, respectively. The compound further gave an IC50 in experiment [3] of 0.759 µM.

For the compound `Cc1ccsc1C(=CCCN1CCC[C@@H](C(=O)O)C1)c1sccc1C`, in the experiment on HEK293, the Activity amounted to 73.4%.

Consider `O=C(O)C1CCCN(CCO/C=C\c2cc(F)ccc2Cc2cccc(F)c2)C1` (configuration not stated), for which the Activity amounted to 60.3% in experiment [1] and 56% with HEK293. In experiment [3], this compound gave an IC50 of 0.302 µM.

As to `O=C(O)C1CCCN(CCO/C=C\c2cc(F)ccc2Cc2ccccc2F)C1` (configuration not stated), in experiment [1], the Activity came to 71.1%. Moreover, the half-maximal inhibitory concentration (IC50) is 49 µM in the experiment “cells” and 0.302 µM in experiment [3].

Take `O=C(O)C1CCCN(CCO/C=C\c2ccc(F)cc2Cc2ccccc2F)C1` (configuration not stated): in experiment [1], the Activity was 80.1%. In addition, the IC50 is 60.3 µM in “cells” and 0.631 µM in experiment [3].

For `O=C(c1ccc(F)cc1)c1ccc(F)cc1/C=C/OCCN1CCCC(C(=O)O)C1` (configuration not stated), the figures for the Activity (in experiment [1]; in experiment [2]; in the experiment on HEK293) were 61.2%, 97.7% and 94.3%, respectively. In addition, the IC50 in experiment [3] was 20.9 µM.

Consider `Cc1ccsc1C(=COCCN1CCC[C@@H](C(=O)O)C1)c1sccc1C`, for which the IC50 in experiment [3] is 0.0141 µM.

In the case of `O=C(c1ccccc1F)c1cc(F)ccc1/C=C/OCCN1CCCC(C(=O)O)C1` (configuration not stated), the IC50 in the experiment “cells” was 67.6 µM; in experiment [3] it was 10.7 µM.

Regarding `O=C(c1cccc(F)c1)c1ccc(F)cc1/C=C\OCCN1CCCC(C(=O)O)C1` (configuration not stated), the Activity in experiment [1] amounted to 96.1%; in experiment [2], 83.6%; in the experiment on HEK293 it was 52.1%. The compound further showed a 50% inhibitory concentration (IC50) in experiment [3] of 2.63 µM.

Turning to `O=C(c1ccc(F)cc1)c1ccc(F)cc1/C=C\OCCN1CCCC(C(=O)O)C1` (configuration not stated), the values for the Activity (in experiment [1]; in experiment [2]; with HEK293) were 70.2%, 79.5% and 82.2%, respectively. In addition, half-maximal inhibition in experiment [3] (IC50) required 7.59 µM.

With `O=C(c1cccc(F)c1)c1cc(F)ccc1/C=C\OCCN1CCCC(C(=O)O)C1` (configuration not stated), the Activity stood at 56.9% in experiment [1], 52.7% in experiment [2] and 45.2% in the experiment with HEK293. This compound also gave an IC50 in experiment [3] of 0.794 µM.

For `O=C(c1ccc(F)cc1)c1cc(F)ccc1/C=C\OCCN1CCCC(C(=O)O)C1` (configuration not stated), the Activity worked out at 73% in experiment [1], 59.8% in experiment [2] and 44.8% with HEK293. Further, the midpoint of inhibition in experiment [3], the IC50, lay at 0.339 µM.

For the compound `O=C(c1ccccc1)c1ccccc1/C=C/OCCN1CCCC(C(=O)O)C1` (configuration not stated), the Activity was determined as 67.5% in experiment [1], 55.9% in experiment [2] and 79.8% in the experiment with HEK293. In experiment [3], the IC50 is 25.1 µM.

Consider `O=C(O)C1CCCN(CCO/C=C\c2cc(F)ccc2Cc2ccc(F)cc2)C1` (configuration not stated), for which the IC50 in experiment [3] was 1.1 µM. For the same compound, the Activity in the experiment with HEK293 is 50.3%.
